Assay outcomes as filed in PubChem BioAssay.
Most compounds without a hit are left out; they make up all but 1.7% or so of the library.
MEX-5 binding: C. elegans MEX-5 TCR-2 RNA binding activity. AID 1832. MEX-5/FITC-TCR2 RNA binding, fluorescence polarization; stronger effect = lower value. Q9XUB2. actives 0.38% (n = 300,000). activity score (negative = inhibition of binding), % at 10 µM;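 active = inhibition past about -25% in most replicates, and total fluorescence under double the plate's negative control median, limit read from the data; inconclusive = replicates evenly split on the limit, or fluorescence at least double controls; inactive = too little inhibition in most replicates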
EBV gp42 inh: inhibitors of Epstein-Barr virus glycoprotein 42; Q1HVG2; Fluorescence polarization binding assay, mP read-out; inhibition, % (tested at 21.74 µM); actives 0.42% (n = 220,000); in the data active = inhibition above about 50%
Target sequence (Q1HVG2 whole entry, looked up): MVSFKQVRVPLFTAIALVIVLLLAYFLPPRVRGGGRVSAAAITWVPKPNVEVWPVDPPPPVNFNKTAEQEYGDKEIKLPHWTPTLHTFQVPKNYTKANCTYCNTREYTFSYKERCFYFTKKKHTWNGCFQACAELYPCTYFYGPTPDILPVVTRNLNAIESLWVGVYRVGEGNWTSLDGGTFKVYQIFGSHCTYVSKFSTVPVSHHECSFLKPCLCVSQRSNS
NS3 helicase inh: blocks Hepatitis C virus NS3 helicase unwinding; NS3 helicase DNA unwinding, Cy5 molecular beacon fluorescence; inhibition, % at 10.9 µM; actives 0.56% (n = 290,000); AID 1800;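 active = inhibition above the mean of all tested compounds plus 3 SD, set per campaign, cut at about 35% in these data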
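Material: hepatitis C virus NS3 helicase domain fragment enzyme; measured by: Cy5 fluorescence, 0 and 60 min reads; control set: DMSO and thioflavine S; incubation: 60 min unwinding reaction at 25 °C after ATP addition; read-out basis: % inhibition from 60/0 min fluorescence ratio, DMSO 0%, thioflavine S 100%; repeats: singlicate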
EBNA-1 inhibitor: blocks EBNA-1 binding to DNA; AID 1950; actives 0.34% (n = 300,000); EBNA-1 DNA binding, fluorescence polarization; inhibition, % at 14.8 µM; in the data active = inhibition above about 28%
core dimer inh: HCV core protein dimerization inhibition; AID 1899; actives 0.33% (n = 300,000); inhibition, % at 5 µM; TR-FRET GST/Flag-core106 dimerization, 1536-well;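 active = inhibition above the mean of all tested compounds plus 3 SD, set per screening campaign, cut at about 45% in these data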
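System: GST/Flag-tagged HCV core106 proteins. Incubation: compound-protein-antibody incubation 4 h at 22.5 °C. Technique: HTRF with 340 nm excitation, 617/671 nm emission. Medium: KF-containing HEPES buffer, pH 7.45, DTT, CHAPS, BSA. Read-out: inhibition (%) from 671 over 617 nm ratio. Also added: Eu(K)-anti-GST 90 ng/mL plus XL665-anti-Flag 1 µg/mL.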
ZTA DNA inh: blocks Epstein-Barr virus ZTA, an EBNA-1 counter-screen. ZTA-DNA binding, fluorescence polarization. inhibition, % at 11 µM. actives 0.15% (n = 320,000). AID 2234; in the data active = inhibition above about 33%
Target sequence (P03206 whole entry, looked up): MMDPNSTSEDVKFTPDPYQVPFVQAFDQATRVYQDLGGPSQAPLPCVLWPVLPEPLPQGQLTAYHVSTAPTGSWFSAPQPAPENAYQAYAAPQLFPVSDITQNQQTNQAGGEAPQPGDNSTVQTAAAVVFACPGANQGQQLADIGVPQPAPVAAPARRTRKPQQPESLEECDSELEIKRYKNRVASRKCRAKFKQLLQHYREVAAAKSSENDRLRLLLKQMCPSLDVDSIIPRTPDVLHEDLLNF
Hits are given with their value.

Results for C=CCNC(=S)Nc1cc(Cl)ccc1OC ?
MEX-5 binding: -40; EBV gp42 inh: inactive; NS3 helicase inh: inactive; EBNA-1 inhibitor: inactive; core dimer inh: inactive; ZTA DNA inh: inactive

Results for N#Cc1ccccc1OCc1cccc(S(=O)(=O)N2CCOCC2)c1 ?
ZTA DNA inh: inactive

Results for O=C(O)c1ccc2c3c(ncnc13)-c1ccccc1C2=O ?
MEX-5 binding: inconclusive; EBV gp42 inh: 76; NS3 helicase inh: inactive; EBNA-1 inhibitor: inactive; core dimer inh: inactive; ZTA DNA inh: inactive

What do the screens show for `Cn1c(SCC(=O)Nc2ccc(Br)cc2)nc(O)cc1=O`?
MEX-5 binding: inactive; EBV gp42 inh: inactive; NS3 helicase inh: inactive; EBNA-1 inhibitor: inactive; core dimer inh: inactive; ZTA DNA inh: inactive

What do the screens show for `Cc1ccccc1C1C(C#N)=C2NC(=O)c3c(sc4c3CCCCC4)N2C2=C1C(=O)CC(C)(C)C2` (stereo unspecified)?
MEX-5 binding: inconclusive; EBV gp42 inh: inactive; NS3 helicase inh: inactive; EBNA-1 inhibitor: inactive; core dimer inh: inactive; ZTA DNA inh: inactive

Results for CC1=C(C#N)C(=O)N(C2CCS(=O)(=O)C2)C(=O)/C1=C\c1ccco1 (stereo unspecified) ?
MEX-5 binding: -99; EBV gp42 inh: 124; NS3 helicase inh: inactive; EBNA-1 inhibitor: 63; core dimer inh: 78; ZTA DNA inh: 79

Results for CCN(CC)c1ccc2c(O)cc(=O)oc2c1 ?
MEX-5 binding: inactive; EBV gp42 inh: inactive; NS3 helicase inh: inactive; EBNA-1 inhibitor: inactive; core dimer inh: inactive; ZTA DNA inh: inactive

Results for CC#CC(=O)N1CCC(CO)(CCc2ccccc2)CC1 ?
MEX-5 binding: inactive; EBV gp42 inh: inactive; NS3 helicase inh: inactive; EBNA-1 inhibitor: inactive; core dimer inh: inactive; ZTA DNA inh: inactive

What do the screens show for `CN1CC=C2C(C#N)=C(N)C(C#N)(C#N)[C@H](c3cccc(Cl)c3)C2C1` (stereo partly specified)?
MEX-5 binding: -59; EBV gp42 inh: 58; NS3 helicase inh: inactive; EBNA-1 inhibitor: inactive; core dimer inh: inactive; ZTA DNA inh: inactive

Results for O=[N+]([O-])c1cccc(/C=N/N=C\c2ccccc2)c1 ?
MEX-5 binding: inactive; NS3 helicase inh: inactive

How did Cc1c(C(=O)N2CCCCC2)nn(-c2ccc(Cl)cc2)c(=O)c1C#N do in these assays?
MEX-5 binding: inactive; EBV gp42 inh: inactive; NS3 helicase inh: inactive; EBNA-1 inhibitor: inactive; core dimer inh: inactive; ZTA DNA inh: inactive

How did N#Cc1c(N)sc2c1CCCCCC2 do in these assays?
MEX-5 binding: inactive; EBV gp42 inh: inactive; NS3 helicase inh: inactive; EBNA-1 inhibitor: inactive; core dimer inh: inactive; ZTA DNA inh: inactive

How did COc1cccc(C2c3c(oc4ccccc4c3=O)C(=O)N2Cc2ccco2)c1 (stereo unspecified) do in these assays?
MEX-5 binding: -48; EBNA-1 inhibitor: inactive; core dimer inh: inactive; ZTA DNA inh: inactive

Results for O=C(COC(=O)C1CCCCC1C(=O)N1CCc2ccccc21)NCc1ccco1 (stereo unspecified) ?
MEX-5 binding: inactive; EBV gp42 inh: inactive; NS3 helicase inh: inactive; EBNA-1 inhibitor: inactive; core dimer inh: 83; ZTA DNA inh: inactive

Results for CCCCC1=CC2=C(c3ccco3)C(=O)C(C)(OC(=O)c3ccc(OC)cc3)C(=O)C2=CN1C1CC1 (stereo unspecified) ?
MEX-5 binding: -59; EBV gp42 inh: inactive; EBNA-1 inhibitor: inactive; core dimer inh: inactive; ZTA DNA inh: inactive

How did O=[N+]([O-])c1cc(CN2CCCC2)c2cccnc2c1O do in these assays?
EBV gp42 inh: 88; NS3 helicase inh: inactive; EBNA-1 inhibitor: inactive; core dimer inh: inactive; ZTA DNA inh: inactive

What do the screens show for `CN(Cc1ccccc1)c1nc2nonc2nc1N1CCCC(CN2CCCC2=O)C1` (stereo unspecified)?
MEX-5 binding: inactive; EBV gp42 inh: inactive; NS3 helicase inh: inactive; EBNA-1 inhibitor: inactive; core dimer inh: inactive; ZTA DNA inh: inactive

What do the screens show for `CCC(C(=O)O)n1nnc(-c2ccc(OCc3ccccc3)c(OC)c2)n1` (stereo unspecified)?
MEX-5 binding: inactive; NS3 helicase inh: inactive; EBNA-1 inhibitor: inactive; core dimer inh: inactive; ZTA DNA inh: inactive

How did CCOC(=O)c1cc(-c2ccccc2)sc1NC(=S)Nc1cc(C)ccn1 do in these assays?
MEX-5 binding: -57; EBV gp42 inh: inactive; NS3 helicase inh: inactive; EBNA-1 inhibitor: inactive; core dimer inh: inactive; ZTA DNA inh: inactive

What do the screens show for `Cc1ccc2c(c1)=C(c1sc(N(C)c3ccc(O)cc3)nc1O)C(=O)N=2`?
MEX-5 binding: inactive; NS3 helicase inh: inactive; EBNA-1 inhibitor: inactive; core dimer inh: inactive; ZTA DNA inh: inactive

What do the screens show for `COc1cccc(CC(=O)OCC(=O)NNC(=O)c2ccc(Br)cc2)c1`?
ZTA DNA inh: inactive

What do the screens show for `O=C(O)c1ccc(CSc2n[nH]c(-c3ccco3)n2)cc1`?
MEX-5 binding: inactive; EBV gp42 inh: inactive; NS3 helicase inh: 36; EBNA-1 inhibitor: inactive; core dimer inh: inactive; ZTA DNA inh: inactive

How did CN1[C@@H]2CCC[C@H]1CC(NC(=O)c1nn(C)c3ccccc13)C2 (stereo partly specified) do in these assays?
EBNA-1 inhibitor: inactive; core dimer inh: inactive; ZTA DNA inh: inactive

What do the screens show for `C=CCNC(=S)NNC(=O)c1cccc(Br)c1`?
MEX-5 binding: inactive; EBV gp42 inh: inactive; NS3 helicase inh: inactive; EBNA-1 inhibitor: inactive; core dimer inh: inactive; ZTA DNA inh: inactive

How did CC(C)N(C(=O)CSc1ccc(S(=O)(=O)N2CCCCC2)cn1)c1ccccc1 do in these assays?
ZTA DNA inh: inactive

What do the screens show for `COc1ccc(S(=O)(=O)N2CCC(C(=O)Nc3nccs3)CC2)cc1`?
MEX-5 binding: inactive; NS3 helicase inh: inactive; EBNA-1 inhibitor: inactive; core dimer inh: inactive; ZTA DNA inh: inactive

What do the screens show for `O=C(COC(=O)c1ccc(Cl)nc1)NNC(=O)c1ccc(Br)cc1`?
ZTA DNA inh: inactive

Results for O=S(=O)(c1ccc2c(c1)C(=NO)c1cc(S(=O)(=O)N3CCCCC3)ccc1-2)N1CCCCC1 ?
MEX-5 binding: inactive; EBV gp42 inh: inactive; NS3 helicase inh: inactive; EBNA-1 inhibitor: inactive; core dimer inh: 48; ZTA DNA inh: inactive

How did CC1=Nc2ccc(C)cc2/C1=C/c1c(N)n2nc(CC(=O)N3CCOCC3)sc2nc1=O do in these assays?
MEX-5 binding: -52; NS3 helicase inh: inactive; EBNA-1 inhibitor: inactive; core dimer inh: inactive; ZTA DNA inh: inactive

Results for COc1cccc2c(=O)n(CC(=O)N3CCc4ccccc43)ccc12 ?
MEX-5 binding: inactive; EBV gp42 inh: inactive; NS3 helicase inh: inactive; EBNA-1 inhibitor: inactive; core dimer inh: inactive; ZTA DNA inh: inactive

What do the screens show for `CC(NC(=O)c1ccco1)C(=O)N1CCN(C(c2ccccc2)c2ccccc2)CC1` (stereo unspecified)?
MEX-5 binding: inactive; NS3 helicase inh: inactive; EBNA-1 inhibitor: inactive; core dimer inh: inactive; ZTA DNA inh: inactive

How did CC[C@H](C)/C=C(C)/C=C/C1=CC2=CC(=O)[C@]3(C)OC(=O)[C@@H](C(C)=O)[C@@H]3C2=CO1 do in these assays?
MEX-5 binding: inactive; EBV gp42 inh: inactive; NS3 helicase inh: inactive; EBNA-1 inhibitor: inactive; core dimer inh: 56; ZTA DNA inh: inactive
